Screening data: PubChem BioAssay, Broad Institute
Ecoli rRNA inh – selective bacterial rRNA inhibition in E. coli; E. coli WT GFP vs humanized-ribosome RFP mutants, fluorescence, 24 h; active compounds read low; DMSO median 0, no signal -100; GFP signal change (wild-type ribosome), % (no concentration beside the values); 350,000 tested, 1.6% active;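 active = significant combined selectivity score with lowered wild-type GFP, culture density cut under 30%, mutant RFP and density less affected; inactive = any of these conditions unmet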
Xi reactivation – X-chromosome reactivation activator. XiGFP mouse fibroblasts, % GFP-positive cells imaging, 3 d; cells co-treated with 5-aza-dC sensitizer; scaled so ellipticine positive control = 100%. activation, % at 7.58 µM. 360,000 tested, 0.055% active;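 active = mean normalized replicate activation at least 10% and every replicate at or above 10%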;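 also: 0% = median of on-plate neutral control wells and 100% = ellipticine 6 µM median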
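Assay system: SV40-immortalized XiGFP fibroblast cells, line 68-5-11; buffer or medium: DMEM plus 5-aza-dC sensitizer; compound: one concentration, pinned; timing: compounds 3 days, fix/stain 15 min at room temperature; benchmarks: positive control ellipticine, 6 µM final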
E-sel inducer – induces E-selectin expression in human endothelial cells; P16581; HUVEC E-selectin immunofluorescence imaging; normalized: neutral wells 0, TNF-alpha wells 100; activation, % at 7.58 µM; 260,000 tested, 0.37% active; AID 686992;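 active = mean E-selectin-positive cell signal at least 10% of the positive control, reached in at least 60% of replicates, without over 20% cell loss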
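Assay system: HUVEC, human umbilical vein endothelial cells / Amount: 3,000 HUVEC/well / Controls: TNF-alpha positive control, DMSO neutral control / Compound dosing: single concentration / Medium: EGM-2 over gelatin coat / Evaluation: percent E-selectin-positive cells / Signal: immunofluorescence imaging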
RAD52 inh – inhibitors of human RAD52 DNA annealing | P43351 | recombinant RAD52 DNA annealing, FRET fluorescence | inhibition, % at 18.7 µM | 360,000 tested, 0.46% active | AID 651710;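 active = every replicate showing at least 50% inhibition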
Target sequence (P43351 whole entry, looked up): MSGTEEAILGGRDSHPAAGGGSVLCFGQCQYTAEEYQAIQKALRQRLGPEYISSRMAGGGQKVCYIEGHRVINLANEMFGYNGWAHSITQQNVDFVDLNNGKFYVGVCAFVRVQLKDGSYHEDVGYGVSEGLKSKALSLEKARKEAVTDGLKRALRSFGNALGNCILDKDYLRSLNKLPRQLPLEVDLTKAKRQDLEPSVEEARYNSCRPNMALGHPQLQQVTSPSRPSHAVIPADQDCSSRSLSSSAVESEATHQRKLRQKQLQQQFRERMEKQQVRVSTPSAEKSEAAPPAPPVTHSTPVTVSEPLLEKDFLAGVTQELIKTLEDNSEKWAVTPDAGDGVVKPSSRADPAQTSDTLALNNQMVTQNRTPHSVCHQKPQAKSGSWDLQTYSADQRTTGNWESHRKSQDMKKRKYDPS
PglD inh – PglD (C. jejuni) enzyme inhibition. inhibition, % at 12.5 µM. purified PglD enzyme, DTNB colorimetric CoA detection. 360,000 tested, 0.098% active; in the data active = inhibition above about 16%, passing the limit was not always enough
RAD54 branch – blocks human RAD54 Holliday junction branch migration; AID 602329; FAM/BHQ fluorescence; 360,000 tested, 0.14% active; Q92698; inhibition, % at 10.4 µM;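 active = mean normalized replicate activity at least 40 and at least half of replicates scoring 40 or more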;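 also: 0% = median of neutral control wells and 100% = median of positive control wells; inhibitors cause a drop in the FAM fluorescence signal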
An asterisk follows results filed as active; . = no result given. The list is not random: actives were taken first. Their share in the collection is about 2%.

SMILES	Ecoli rRNA inh	Xi reactivation	E-sel inducer	RAD52 inh	PglD inh	RAD54 branch
CNC[C@H]1Oc2ccc(NC(=O)Nc3ccccc3)cc2C(=O)N([C@@H](C)CO)C[C@@H]1C	5	-1	-2	-4	-6	3
C[C@@H]1CCCCO[C@@H](CN(C)C(=O)Nc2ccccc2)[C@@H](C)CN([C@H](C)CO)C(=O)c2cc(NC(=O)CCC(F)(F)F)ccc2O1	5	0	.	3	0	2
Cc1nc(SCc2ccccc2)c2ccsc2n1	-30	0	1	1	.	.
O=C1/C(=C/c2ccccc2F)SC(=S)N1CCC(=O)N1CCCCC1CCO (stereo unspecified)	-23*	0	0	-2	2	-9
Cc1noc(C)c1S(=O)(=O)Nc1ccc2c(c1)C(=O)N([C@H](C)CO)C[C@H](C)[C@@H](CN(C)Cc1ccc3c(c1)OCO3)O2	-2	-1	1	8	-1	-19
Cc1[nH]c(SCC(=O)Nc2cc(S(C)(=O)=O)ccc2Cl)nc1Cc1ccccc1	-22*	0	2	-23	3	-11
CCC(=O)N1CCN(c2ccc(NC(=S)NC(=O)c3ccc(OC)c([N+](=O)[O-])c3)cc2)CC1	-4	0	.	-10	.	.
CC1CCC(NC(=O)CCN2C(=O)C3C4C=CC(C4)C3C2=O)CC1 (stereo unspecified)	6	0	177*	-5	0	-13
COc1cccc(OCc2cc(C(=O)NCc3ccc4c(c3)OCO4)no2)c1	-33*	0	.	-7	1	2
O=C(N[C@@H]1CC[C@@H](CCNS(=O)(=O)c2ccc(F)cc2)O[C@H]1CO)C1CC1	0	-1	0	-13	-1	2
CN(C)CCN(Cc1ccc(Cl)cc1)c1ccccn1	.	15*	-2	15	0	9
CSC1=NCCN1C(=O)Cc1ccc(-c2ccccc2)cc1	-19*	0	.	-17	.	.
CCOc1cccc(C(=O)Nc2ccc(N3CCCC3)cc2)c1	-19*	0	.	-22	-5	5
COc1ccc(CNc2cc(C)ccc2C)c(OC)c1OC	.	.	.	.	3	-5
CCC(=O)N(C)C[C@H]1Oc2ncc(C#C[C@@H](C)O)cc2C(=O)N([C@@H](C)CO)C[C@@H]1C	3	-1	0	3	-5	3
C[C@H]1CN([C@@H](C)CO)C(=O)CCCn2cc(nn2)CO[C@H]1CN(C)Cc1ccc2c(c1)OCCN2C	0	0	0	-1	-3	7
C[C@@H]1CN([C@H](C)CO)C(=O)c2cc(NC(=O)c3ccncc3)ccc2O[C@@H]1CN(C)C(=O)Nc1cccc2ccccc12	1	0	10	18	0	-3
CN1CCN(c2nc(-c3ccc(Cl)cc3)nc3ccccc23)CC1	15	0	.	5	4	34
O=C(N/N=C/c1ccccn1)c1cccc(S(=O)(=O)Nc2ccccc2Cl)c1	-40*	0	5	-35	.	.
COc1ccc(S(=O)(=O)N(C)C[C@@H]2Oc3c(NS(C)(=O)=O)cccc3C(=O)N([C@H](C)CO)C[C@H]2C)cc1	-6	-1	-4	3	2	-3
O=C(/C=C\c1ccccc1OC(=O)c1ccccc1F)c1cc2ccccc2o1	-23*	0	.	-13	.	2
Cc1ccc(NC(=O)c2ccc(=O)[nH]n2)cc1S(=O)(=O)Nc1ccccc1Cl	.	0	.	-9	1	8
CC(C)NC(=O)c1ccc2c3n(nc2c1)-c1ccc(Cl)cc1CO3	5	0	0	6	-6	-4
COC(=O)c1ccc(COc2ccc(/C=N/NC(N)=S)cc2)o1	-29*	0	.	-26	-5	1
COc1ccc(NC(=O)N(C)C[C@@H]2Oc3ncc(C#C[C@@H](C)O)cc3C(=O)N([C@H](C)CO)C[C@H]2C)cc1	1	0	0	0	0	3
SMILES	Ecoli rRNA inh	Xi reactivation	E-sel inducer	RAD52 inh	PglD inh	RAD54 branch
COc1ccc(NC(=O)N2CCCCN3[C@H](CO)[C@@H](c4ccc(C5=CCCC5)cc4)[C@H]3C2)cc1	.	.	.	65*	6	-1
Cc1ccc2oc(C(=O)N(CCO)Cc3ccccc3)c(C)c2c1	-17*	0	0	-6	-5	-8
CCOC(=O)c1csc(-c2sccc2Br)n1	-27*	0	.	4	.	.
COc1ccc(NC(=O)N2CCCCN3[C@@H](CO)[C@H](c4ccc(C5=CCCCC5)cc4)[C@@H]3C2)cc1	-60	0	0	71*	4	1
CCC(=O)Nc1ccc2c(c1)OC[C@@H](C)NC[C@@H](C)[C@H](OC)CN(C)C2=O	-2	1	0	1	0	-8
COc1cccc(C(=O)Oc2cc3c4c(c2)C(C)=CC(C)(C)N4C(=O)C3=O)c1	-20*	.	.	4	3	10
CC(C)(C)c1ccc(C(=O)N2CCNCC2)cc1	.	.	.	.	1	5
O=C(N[C@@H](Cc1cccnc1)C(=O)N1CCC[C@H]1C(=O)NCCc1ccccc1Cl)c1cccs1	-17*	0	0	-15	.	.
CC(C)NC(=O)Nc1ccc2c(c1)CC(=O)N([C@@H](C)CO)C[C@H](C)[C@@H](CN(C)Cc1ccc(C(=O)O)cc1)O2	0	0	37*	-1	0	-2
O=C(c1ccccc1)N1CC[C@@H]2[C@H](CO)Nc3ccc(-c4ccc(F)cc4)cc3[C@@H]21	0	0	0	.	6	-5
Cc1cccc(N(C(=O)Nc2ccc(Cl)cc2)C2=NCC(C)S2)n1 (stereo unspecified)	-29*	0	1	-9	-3	-1
Cc1ccc2nc(SCC(=O)c3ccc4c(c3)OCO4)[nH]c2c1	-23*	.	.	-24	-2	7
Cc1noc(C)c1S(=O)(=O)Nc1ccc2c(c1)C(=O)N([C@H](C)CO)C[C@H](C)[C@@H](CN(C)S(=O)(=O)c1ccc(F)cc1)OCCCC[C@H](C)O2	-5	0	1	82*	-1	-7
O=C(COc1ccc(Cl)cc1)Nc1ncc([N+](=O)[O-])s1	-24*	0	-4	4	.	.
CCc1cccc(NC(=O)CCc2c(C)nn(-c3ccc(N4CCCCC4)nn3)c2C)c1	-32*	0	0	-1	-3	0
c1ccc(-c2cn(-c3ccccc3)c3[n+]2CCS3)cc1	-10	0	3	-1	-1	-3
COc1ccc(C(=O)N/N=C/c2ccc(N3CCOCC3)o2)cc1OC	4	0	0	-7	.	.
NNC(=O)CSCc1nc(-c2ccc(Cl)cc2)cs1	-27*	0	7	-10	7	2
